{
  "source": "ChEMBL document CHEMBL5705906",
  "about": "(Nat Commun, 2017)",
  "key": {"PC-9 [1]": {"test_system": "PC-9", "assay": "Anti-tumor activity against human PC-9 cells expressing EGFR-C797S/T790M/del19 mutant xenografted in Balb-c nu/nu mouse assessed as decreased tumor growth at 75 mg/kg, po administered for 60 days and measured twice weekly in presence of panitumumab", "type": "functional, organism-based", "conditions": "time 60.0 day", "method_in_brief": "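PC9 EGFR-C797S/T790M/del19 xenografts in Balb-c nu/nu mice, randomized at ~200 mm³. […] Tumour volume 0.5×length×width² measured twice weekly. Survival by Kaplan-Meier. N = 6. Mann-Whitney U test at days 16 and 23.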"}, "PC-9 [2]": {"test_system": "PC-9", "assay": "Anti-tumor activity against EGFR T790M/del19 mutant expressing gefitinib-resistant human PC-9 cells xenografted in Balb-c nu/nu mouse assessed as growth inhibition at 75 mg/kg, po administered for 42 days and measured for 3 times per week in presence of cetuximab", "type": "functional, organism-based", "conditions": "time 42.0 day"}, "MGH121": {"test_system": "MGH121", "assay": "Anti-tumor activity against human MGH121 cells expressing EGFR-C797S/T790M/del19 mutant xenografted in SCID-beige mouse assessed as tumor shrinkage at 75 mg/kg, po administered for 40 days and measured twice weekly", "type": "functional, organism-based", "conditions": "time 40.0 day", "method_in_brief": "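MGH121-res2 cells (EGFR-C797S/T790M/del19) implanted s.c. in SCID-beige mice. Randomized at mean tumour ~200 mm³. […] Tumour volume 0.5×length×width² and body weight measured twice weekly. N = 6, mean ± s.d. Mann-Whitney U test on day 42.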"}, "PC-9 [3]": {"test_system": "PC-9", "conditions": "Homo sapiens, dose 75.0 mg/kg, route po, time 60.0 day"}, "A549": {"test_system": "A549", "assay": "Anticancer activity against human A549 cells assessed as reduction in cell viability at IC50 concentration incubated for 72 hrs by CellTiter-Glo assay", "type": "functional, cell-based", "method_in_brief": "(§1)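 Three-day CellTiter-Glo viability assay. Cells exposed to compound across a 10-dose range of 0.3 nM to 10 µM for 72 h. IC50 from nonlinear sigmoidal dose-response fit.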"}, "A-431": {"test_system": "A-431", "assay": "Anticancer activity against human A-431 cells assessed as reduction in cell viability at IC50 concentration incubated for 72 hrs by CellTiter-Glo assay", "type": "functional, cell-based", "method_in_brief": "as §1"}, "PC-9 [4]": {"test_system": "PC-9", "conditions": "Homo sapiens, dose 75.0 mg/kg, route po, time 60.0 day", "remark": "listed apart in the source"}, "BaF3 [5]": {"test_system": "BaF3", "type": "cell-based", "conditions": "Mus musculus, dose 10-1000 nM, time 6.0 hrs"}, "[6]": {"test_system": "Epidermal growth factor receptor (Homo sapiens), P00533 [UNDEFINED MUTATION]", "sequence (P00533 whole entry, looked up, change not shown)": "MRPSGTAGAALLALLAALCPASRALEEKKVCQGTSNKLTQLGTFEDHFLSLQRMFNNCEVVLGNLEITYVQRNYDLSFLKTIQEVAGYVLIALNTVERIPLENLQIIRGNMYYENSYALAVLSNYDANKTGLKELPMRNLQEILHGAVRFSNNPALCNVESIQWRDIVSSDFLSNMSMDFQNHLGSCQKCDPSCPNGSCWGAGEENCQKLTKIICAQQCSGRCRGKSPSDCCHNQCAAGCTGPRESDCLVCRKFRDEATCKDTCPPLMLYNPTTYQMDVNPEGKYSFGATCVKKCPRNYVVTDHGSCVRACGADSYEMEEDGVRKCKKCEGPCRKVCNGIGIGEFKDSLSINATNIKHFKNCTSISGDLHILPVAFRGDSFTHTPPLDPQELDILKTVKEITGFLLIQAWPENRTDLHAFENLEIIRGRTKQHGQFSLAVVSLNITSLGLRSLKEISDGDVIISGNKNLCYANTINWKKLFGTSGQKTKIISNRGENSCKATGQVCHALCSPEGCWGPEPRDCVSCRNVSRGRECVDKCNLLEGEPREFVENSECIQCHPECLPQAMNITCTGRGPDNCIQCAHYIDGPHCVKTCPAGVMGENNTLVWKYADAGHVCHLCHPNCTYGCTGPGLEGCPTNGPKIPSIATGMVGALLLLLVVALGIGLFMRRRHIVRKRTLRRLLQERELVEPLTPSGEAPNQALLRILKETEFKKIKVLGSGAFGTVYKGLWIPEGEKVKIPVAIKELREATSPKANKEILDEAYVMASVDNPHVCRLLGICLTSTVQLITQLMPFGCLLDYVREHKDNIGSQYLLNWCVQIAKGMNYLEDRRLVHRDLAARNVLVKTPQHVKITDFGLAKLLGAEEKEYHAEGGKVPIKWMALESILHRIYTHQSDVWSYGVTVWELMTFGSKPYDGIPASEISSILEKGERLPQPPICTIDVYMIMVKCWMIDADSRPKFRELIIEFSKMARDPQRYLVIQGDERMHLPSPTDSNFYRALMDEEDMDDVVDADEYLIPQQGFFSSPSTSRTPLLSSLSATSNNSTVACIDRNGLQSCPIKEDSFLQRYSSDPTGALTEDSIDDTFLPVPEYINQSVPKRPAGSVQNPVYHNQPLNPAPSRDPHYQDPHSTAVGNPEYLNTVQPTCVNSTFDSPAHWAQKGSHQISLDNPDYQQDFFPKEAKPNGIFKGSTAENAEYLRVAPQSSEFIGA", "conditions": "PC-9, dose 10-1000 nM"}, "[7]": {"test_system": "Epidermal growth factor receptor (Homo sapiens), P00533 [UNDEFINED MUTATION]", "conditions": "PC-9, dose 10-1000 nM", "remark": "listed apart in the source"}, "BaF3 [8]": {"test_system": "BaF3", "type": "cell-based", "conditions": "Mus musculus, dose 10-1000 nM, time 6.0 hrs", "remark": "listed apart in the source"}, "BaF3 [9]": {"test_system": "BaF3", "conditions": "Mus musculus, dose 10-1000 nM"}, "[10]": {"test_system": "Epidermal growth factor receptor (Homo sapiens), P00533 [UNDEFINED MUTATION]", "conditions": "PC-9, dose 500.0 nM, time 48.0 hrs"}, "[11]": {"target": "Epidermal growth factor receptor (Homo sapiens) (UniProt P00533)", "sequence (P00533 whole entry)": "as the sequence (P00533 whole entry, looked up, change not shown) above", "conditions": "dose 0.01-10000 nM, time 10.0 min"}, "BaF3 [12]": {"test_system": "BaF3", "conditions": "Mus musculus, dose 10-1000 nM, time 6.0 hrs"}, "BaF3 [13]": {"test_system": "BaF3", "assay": "Inhibition of EGFR-C797S/T790M/del19 mutant in mouse BaF3 cells assessed as reduction in Akt phosphorylation incubated for 6 hrs by Western blotting analysis", "type": "cell-based"}, "[14]": {"test_system": "Epidermal growth factor receptor (Homo sapiens), P00533 [UNDEFINED MUTATION]", "conditions": "MGH121, dose 10-1000 nM"}, "PC-9 [15]": {"test_system": "PC-9", "conditions": "Homo sapiens, dose 75.0 mg/kg, route po, time 15.0 day"}, "PC-9 [16]": {"test_system": "PC-9", "conditions": "Homo sapiens, dose 75.0 mg/kg, route po, time 60.0 day", "remark": "listed apart in the source"}, "PC-9 [17]": {"test_system": "PC-9", "assay": "Anti-tumor activity against human PC-9 cells expressing EGFR-C797S/T790M/del19 mutant xenografted in Balb-c nu/nu mouse assessed as decreased tumor growth at 75 mg/kg, po administered for 60 days and measured twice weekly in presence of cetuximab", "type": "functional, organism-based", "conditions": "time 60.0 day", "method_in_brief": "(§2)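 PC9 EGFR-C797S/T790M/del19 xenografts in Balb-c nu/nu mice, randomized at ~200 mm³. […] Tumour volume 0.5×length×width² and body weight measured twice weekly. Survival shown by Kaplan-Meier curve. N = 6. Mann-Whitney U test on tumour volume at day 23.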"}, "PC-9 [18]": {"test_system": "PC-9", "assay": "Anti-tumor activity against human PC-9 cells expressing EGFR-C797S/T790M/del19 mutant xenografted in Balb-c nu/nu mouse assessed as prolonged survival at 75 mg/kg, po administered for 60 days and measured twice weekly in presence of cetuximab", "type": "functional, organism-based", "conditions": "time 60.0 day", "method_in_brief": "as §2"}, "[19]": {"assay": "Cytotoxicity against mouse Ba/F3 EGFR-Del19/T790M/C797S cells assessed as inhibition of cell viability by measuring fold change at 30 nM incubated for 72 hrs in presence of cetuximab by CellTiter-Glo assay relative to brigatinib alone", "type": "functional"}, "PC-9 [20]": {"test_system": "PC-9", "assay": "Inhibition of EGFR T790M/del19 mutant in human PC-9 cells assessed as reduction in EGFR phosphorylation at 10 to 1000 nM by Western blotting analysis", "type": "cell-based", "conditions": "dose 10-1000 nM"}, "BaF3 [21]": {"test_system": "BaF3", "assay": "Inhibition of EGFR-T790M/del19 mutant in mouse BaF3 cells assessed as inhibition of Akt phosphorylation at 10 to 1000 nM incubated for 6 hrs by Western blotting analysis", "type": "cell-based", "conditions": "dose 10-1000 nM", "method_in_brief": "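Ba/F3 cells carrying the stated EGFR mutant were made IL-3-independent after 1 week of 7 µM blasticidin selection. They were grown in low-glucose DMEM with 10% FBS and exposed to inhibitor for 6 h. Cells were washed in cold PBS, lysed in SDS buffer (100 mM Tris, 1% SDS, 10% glycerol) and boiled 5 min. Protein was measured by BCA, run on SDS-PAGE, transferred to PVDF, blocked in 5% BSA or milk/TBS-T, and immunoblotted.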"}, "NCI-H460 [22]": {"test_system": "NCI-H460", "assay": "Anticancer activity against human NCI-H460 cells assessed as reduction in cell viability at IC50 concentration incubated for 72 hrs by CellTiter-Glo assay", "type": "functional, cell-based", "method_in_brief": "as §1"}, "NCI-H460 [23]": {"test_system": "NCI-H460", "assay": "Anticancer activity against KRAS-mutated human NCI-H460 cells assessed as reduction in cell viability at 1 to 10000 nM incubated for 72 hrs by CellTiter-Glo assay", "type": "functional, cell-based", "conditions": "dose 1-10000 nM"}, "BaF3 [24]": {"test_system": "BaF3", "type": "cell-based", "conditions": "Mus musculus, dose 10-1000 nM, time 6.0 hrs", "remark": "listed apart in the source"}, "[25]": {"test_system": "Ba/F3 EGFR-Del19/T790M/C797S", "assay": "Cytotoxicity against mouse Ba/F3 EGFR-Del19/T790M/C797S cells assessed as growth inhibition at 100 nM incubated for 72 hrs in presence of panitumumab by CellTiter-Glo assay", "type": "functional, cell-based"}, "BaF3 [26]": {"test_system": "BaF3", "assay": "Inhibition of EGFR-C797S/T790M/del19 mutant in mouse BaF3 cells assessed as reduction in EGFR phosphorylation incubated for 6 hrs by Western blotting analysis", "type": "cell-based"}},
  "note": "The source made the active and inactive calls. The rule behind the calls is not given here.",
  "data": [
    {"smiles": "COc1cc(N2CCC(N3CCN(C)CC3)CC2)ccc1Nc1ncc(Cl)c(Nc2ccccc2P(C)(C)=O)n1", "note": "[BRIGATINIB]", "values": [
      {"measurement": "Activity", "setting": "PC-9 [1]", "result": "Active"},
      {"measurement": "Activity", "setting": "PC-9 [2]", "result": "Active"},
      {"measurement": "Activity", "setting": "MGH121", "result": "Active"},
      {"measurement": "inhibition", "setting": "PC-9 [3]", "result": "Active"},
      {"measurement": "Activity", "setting": "A549", "result": "Active"},
      {"measurement": "Activity", "setting": "A-431", "result": "Active"},
      {"measurement": "inhibition", "setting": "PC-9 [4]", "result": "Active"},
      {"measurement": "inhibition", "setting": "BaF3 [5]", "result": "Active"},
      {"measurement": "inhibition", "setting": "[6]", "result": "Active"},
      {"measurement": "inhibition", "setting": "[7]", "result": "Active"},
      {"measurement": "inhibition", "setting": "BaF3 [8]", "result": "Active"},
      {"measurement": "inhibition", "setting": "BaF3 [9]", "result": "Dose-Dependent Effect"},
      {"measurement": "inhibition", "setting": "[10]", "result": "Active"},
      {"measurement": "inhibition", "setting": "[11]", "result": "Dose-Dependent Effect"},
      {"measurement": "inhibition", "setting": "BaF3 [12]", "result": "Active"},
      {"measurement": "inhibition", "setting": "BaF3 [13]", "result": "Dose-Dependent Effect"},
      {"measurement": "inhibition", "setting": "[14]", "result": "Active"},
      {"measurement": "inhibition", "setting": "PC-9 [15]", "result": "Active"},
      {"measurement": "inhibition", "setting": "PC-9 [16]", "result": "Active"},
      {"measurement": "Activity", "setting": "PC-9 [17]", "result": "Active"},
      {"measurement": "Activity", "setting": "PC-9 [18]", "result": "Active"},
      {"measurement": "fold change (FC)", "setting": "[19]", "result": "~3"},
      {"measurement": "inhibition", "setting": "PC-9 [20]", "result": "Active"},
      {"measurement": "inhibition", "setting": "BaF3 [21]", "result": "Active"},
      {"measurement": "Activity", "setting": "NCI-H460 [22]", "result": "Active"},
      {"measurement": "Activity", "setting": "NCI-H460 [23]", "result": "Active"},
      {"measurement": "inhibition", "setting": "BaF3 [24]", "result": "Active"},
      {"measurement": "growth inhibition (GI)", "setting": "[25]", "result": "Active"},
      {"measurement": "inhibition", "setting": "BaF3 [26]", "result": "Dose-Dependent Effect"}
    ]}
  ]
}
